Results: ChEMBL document CHEMBL1268908, “Design, synthesis, radiolabeling, and in vivo evaluation of carbon-11 labeled N-[2-[4-(3-cyanopyridin-2-yl)piperazin-1-yl]ethyl]-3-methoxybenzamide, a potential positron emission tomography tracer for the dopamine D(4) receptors” (J Med Chem, 2010)

Experiments:
Format in all cases: ADME, organism-based, Macaca mulatta
[1] = Biodistribution in rhesus monkey cingulate cortex at 150.3 MBq, iv after 57.5 mins; details: in vivo
Method in brief: (§1)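 Single male rhesus monkey anesthetized with ketamine 10 mg/kg im, head fixed. Attenuation correction by 20 min 68Ge-68Ga transmission scan. [11C]-tracer in saline (pH 7.4) given iv, specific radioactivity 2.9 TBq/μmol at injection. Dynamic 3D PET emission scan over 90 min in frames of 0.5 to 5 min. MRI T1 images used to define VOIs. Uptake expressed as […].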

[2] = Biodistribution in rhesus monkey retina at 150.3 MBq, iv after 35 mins; details: in vivo
[3] = test system: Hippocampus; assay: Biodistribution in rhesus monkey hippocampus at 150.3 MBq, iv after 5.5 mins; details: in vivo
Method in brief: (§2)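 Male rhesus monkey under ketamine 10 mg/kg im, head fixed; 20 min 68Ge-68Ga transmission scan, then 90 min dynamic 3D PET (6×0.5, 7×1, 20×2, 8×5 min frames) after iv [11C]-labelled tracer in saline, specific radioactivity about 2.9 TBq/μmol at injection. Regions defined on T1-weighted MRI; uptake expressed as % injected dose per mL.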

[4] = Biodistribution in rhesus monkey cerebellum at 150.3 MBq, iv after 11 mins; details: in vivo
Method in brief: (§3)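 Male rhesus monkey under ketamine (10 mg/kg im) with head fixation. After a 20 min 68Ge-68Ga transmission scan, the [11C]-labelled tracer in saline (pH 7.4) was injected iv, at 2.9 TBq/μmol specific radioactivity at injection. A dynamic 3D PET scan followed over 90 min (6×0.5, 7×1, 20×2, 8×5 min frames). Regions were defined on T1-weighted 1.5 T MRI, and uptake is given as %ID/mL.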

[5] = Biodistribution in rhesus monkey retina at 150.3 MBq, iv after 2.75 mins; details: in vivo, 165 s
[6] = Biodistribution in rhesus monkey entorhinal cortex at 150.3 MBq, iv after 52.5 mins; details: in vivo, 0.875 h; method in brief: as §1
[7] = Biodistribution in rhesus monkey cingulate cortex at 150.3 MBq, iv after 27 mins; details: in vivo, 0.45 h; method in brief: as §3
[8] = Biodistribution in rhesus monkey retina at 150.3 MBq, iv after 45 mins; details: in vivo, 0.75 h
[9] = Biodistribution in rhesus monkey cerebellum at 150.3 MBq, iv after 25 mins; details: in vivo; method in brief: as §3
[10] = test system: Striatum; assay: Biodistribution in rhesus monkey striatum at 150.3 MBq, iv after 47 mins; details: in vivo
[11] = test system: Hippocampus; assay: Biodistribution in rhesus monkey hippocampus at 150.3 MBq, iv after 9.5 mins; details: in vivo; method in brief: as §2
[12] = Biodistribution in rhesus monkey cingulate cortex at 150.3 MBq, iv after 5.5 mins; details: in vivo; method in brief: as §1
[13] = Biodistribution in rhesus monkey occipital lobe at 150.3 MBq, iv after 11 mins; details: in vivo; method in brief: as §2
[14] = test system: Striatum; assay: Biodistribution in rhesus monkey striatum at 150.3 MBq, iv after 43 mins; details: in vivo
[15] = Biodistribution in rhesus monkey cerebellum at 150.3 MBq, iv after 31 mins; details: in vivo; method in brief: as §3
[16] = test system: Striatum; assay: Biodistribution in rhesus monkey striatum at 150.3 MBq, iv after 7.5 mins; details: in vivo, 0.125 h
[17] = Biodistribution in rhesus monkey retina at 150.3 MBq, iv after 57.5 mins; details: in vivo
[18] = Biodistribution in rhesus monkey entorhinal cortex at 150.3 MBq, iv after 2.75 mins; details: in vivo, 165 s; method in brief: as §1
[19] = test system: Striatum; assay: Biodistribution in rhesus monkey striatum at 150.3 MBq, iv after 11 mins; details: in vivo
[20] = Biodistribution in rhesus monkey cingulate cortex at 150.3 MBq, iv after 77.5 mins; details: in vivo; method in brief: as §1
[21] = test system: Hippocampus; assay: Biodistribution in rhesus monkey hippocampus at 150.3 MBq, iv after 6.5 mins; details: in vivo; method in brief: as §2
[22] = Biodistribution in rhesus monkey cerebellum at 150.3 MBq, iv after 62.5 mins; details: in vivo; method in brief: as §3
[23] = Biodistribution in rhesus monkey occipital lobe at 150.3 MBq, iv after 2.25 mins; details: in vivo, 135 s; method in brief: as §2
[24] = Biodistribution in rhesus monkey cerebellum at 150.3 MBq, iv after 49 mins; details: in vivo; method in brief: as §3
[25] = Biodistribution in rhesus monkey occipital lobe at 150.3 MBq, iv after 39 mins; details: in vivo, 0.65 h; method in brief: as §2
[26] = Biodistribution in rhesus monkey cerebellum at 150.3 MBq, iv after 6.5 mins; details: in vivo; method in brief: as §3
[27] = test system: Hippocampus; assay: Biodistribution in rhesus monkey hippocampus at 150.3 MBq, iv after 2.75 mins; details: in vivo, 165 s; method in brief: as §1
[28] = test system: Hippocampus; assay: Biodistribution in rhesus monkey hippocampus at 150.3 MBq, iv after 0.75 mins; details: in vivo, 45 s; method in brief: as §1
[29] = test system: Hippocampus; assay: Biodistribution in rhesus monkey hippocampus at 150.3 MBq, iv after 15 mins; details: in vivo, 0.25 h; method in brief: as §1
[30] = test system: Hippocampus; assay: Biodistribution in rhesus monkey hippocampus at 150.3 MBq, iv after 82.5 mins; details: in vivo, 1.375 h; method in brief: as §2
[31] = Biodistribution in rhesus monkey entorhinal cortex at 150.3 MBq, iv after 41 mins; details: in vivo; method in brief: as §1
[32] = test system: Hippocampus; assay: Biodistribution in rhesus monkey hippocampus at 150.3 MBq, iv after 3.5 mins; details: in vivo; method in brief: as §2
[33] = Biodistribution in rhesus monkey retina at 150.3 MBq, iv after 19 mins; details: in vivo
[34] = Biodistribution in rhesus monkey entorhinal cortex at 150.3 MBq, iv after 21 mins; details: in vivo, 0.35 h; method in brief: as §1
[35] = Biodistribution in rhesus monkey entorhinal cortex at 150.3 MBq, iv after 4.5 mins; details: in vivo, 0.075 h; method in brief: as §1
[36] = test system: Hippocampus; assay: Biodistribution in rhesus monkey hippocampus at 150.3 MBq, iv after 19 mins; details: in vivo; method in brief: as §1
[37] = test system: Striatum; assay: Biodistribution in rhesus monkey striatum at 150.3 MBq, iv after 35 mins; details: in vivo
[38] = test system: Hippocampus; assay: Biodistribution in rhesus monkey hippocampus at 150.3 MBq, iv after 13 mins; details: in vivo; method in brief: as §1
[39] = Biodistribution in rhesus monkey cingulate cortex at 150.3 MBq, iv after 25 mins; details: in vivo; method in brief: as §3
[40] = Biodistribution in rhesus monkey cerebellum at 150.3 MBq, iv after 13 mins; details: in vivo; method in brief: as §3
[41] = Biodistribution in rhesus monkey retina at 150.3 MBq, iv after 3.5 mins; details: in vivo
[42] = Biodistribution in rhesus monkey occipital lobe at 150.3 MBq, iv after 6.5 mins; details: in vivo
[43] = test system: Striatum; assay: Biodistribution in rhesus monkey striatum at 150.3 MBq, iv after 62.5 mins; details: in vivo
[44] = test system: Striatum; assay: Biodistribution in rhesus monkey striatum at 150.3 MBq, iv after 9.5 mins; details: in vivo
[45] = test system: Striatum; assay: Biodistribution in rhesus monkey striatum at 150.3 MBq, iv after 39 mins; details: in vivo, 0.65 h
[46] = test system: Striatum; assay: Biodistribution in rhesus monkey striatum at 150.3 MBq, iv after 3.5 mins; details: in vivo
[47] = test system: Hippocampus; assay: Biodistribution in rhesus monkey hippocampus at 150.3 MBq, iv after 47 mins; details: in vivo; method in brief: as §2
[48] = Biodistribution in rhesus monkey occipital lobe at 150.3 MBq, iv after 29 mins; details: in vivo; method in brief: as §2
[49] = Biodistribution in rhesus monkey retina at 150.3 MBq, iv after 25 mins; details: in vivo

In the case of `[11CH3]Oc1cccc(C(=O)NCCN2CCN(c3ncccc3C#N)CC2)c1`, the Drug uptake [1] is reported as 10.34 kBq/ml, the Drug uptake [2] is reported as 57.58 kBq/ml and the Drug uptake [3] is reported as 39.36 kBq/ml. For the same compound, the Drug uptake [4] was 24.15 kBq/ml, the Drug uptake [5] was 37.33 kBq/ml and the Drug uptake [6] was 9.01 kBq/ml. For the same compound, the Drug uptake [7] was 15.6843 kBq/ml, the Drug uptake [8] was 56.64 kBq/ml and the Drug uptake [9] was 15.53 kBq/ml. It also gave a Drug uptake [10] of 10.6 kBq/ml, a Drug uptake [11] of 30.28 kBq/ml and a Drug uptake [12] of 36.57 kBq/ml. For the same compound, the Drug uptake [13] was 21.64 kBq/ml, the Drug uptake [14] was 11.39 kBq/ml and the Drug uptake [15] was 13.26 kBq/ml. It also gave a Drug uptake [16] of 34.7 kBq/ml, a Drug uptake [17] of 55.05 kBq/ml and a Drug uptake [18] of 41.01 kBq/ml. The Drug uptake [19] was 28.08 kBq/ml, the Drug uptake [20] was 9.3 kBq/ml and the Drug uptake [21] was 37.33 kBq/ml. It also gave a Drug uptake [22] of 8.418 kBq/ml, a Drug uptake [23] of 44.53 kBq/ml and a Drug uptake [24] of 10.45 kBq/ml. It also gave a Drug uptake [25] of 9.974 kBq/ml, a Drug uptake [26] of 31.35 kBq/ml and a Drug uptake [27] of 47.34 kBq/ml. The Drug uptake [28] was 57.7053 kBq/ml, the Drug uptake [29] was 20.97 kBq/ml and the Drug uptake [30] was 8.042 kBq/ml. The Drug uptake [31] was 11.877 kBq/ml, the Drug uptake [32] was 43.93 kBq/ml and the Drug uptake [33] was 53.57 kBq/ml. The Drug uptake [34] was 19.46 kBq/ml, the Drug uptake [35] was 33.7 kBq/ml and the Drug uptake [36] was 18.77 kBq/ml. The Drug uptake [37] was 13.39 kBq/ml, the Drug uptake [38] was 23.13 kBq/ml and the Drug uptake [39] was 16.82 kBq/ml. It also gave a Drug uptake [40] of 21.2714 kBq/ml, a Drug uptake [41] of 39.59 kBq/ml and a Drug uptake [42] of 30.03 kBq/ml. For the same compound, the Drug uptake [43] was 9.547 kBq/ml, the Drug uptake [44] was 31.24 kBq/ml and the Drug uptake [45] was 11.52 kBq/ml. It also gave a Drug uptake [46] of 46.0188 kBq/ml, a Drug uptake [47] of 9.35 kBq/ml and a Drug uptake [48] of 13.8 kBq/ml. It also gave a Drug uptake [49] of 56.02 kBq/ml.
